Source: ChEMBL document CHEMBL4400518, “Synthesis, antimicrobial and cytotoxic activities, and molecular docking studies of N-arylsulfonylindoles containing an aminoguanidine, a semicarbazide, and a thiosemicarbazide moiety” (Eur J Med Chem, 2019)
≈ marks a conversion by molar mass, not a printed value.

Legend:
SGC-7901 = assay: Cytotoxicity against human SGC7901 cells measured after 48 hrs by CCK8 assay; format: functional, cell-based; settings: SGC-7901, 48 h
In short: (§1)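 Cells kept in DMEM with 10% FBS and penicillin-streptomycin at 37 °C, 5% CO2. About 1×10^4 cells per well attached for 24 h, then exposed for 48 h to 0.3, 1, 3, 10, 30 and 100 µmol/L of compound, in triplicate wells. CCK-8 added for 3 h, OD read at 450 nm. IC50 is the concentration inhibiting growth by 50%.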

[1] = Selectivity index, ratio of IC50 for HEK293T cells to MIC for Enterococcus faecalis CMCC 29212; format: toxicity; settings: human, read-out: Selectivity Index
[2] = Selectivity index, ratio of IC50 for HEK293T cells to MIC for multidrug-resistant Pseudomonas aeruginosa ATCC BAA-2111; format: toxicity; settings: human, read-out: Selectivity Index
Escherichia coli [3] = assay: Antibacterial activity against multidrug-resistant Escherichia coli ATCC BAA-196 measured after 24 hrs by ELISA; format: functional; settings: ATCC BAA-196, 24 h
In short: (§2)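 Broth serial dilution MIC. Mid-log bacteria in Mueller-Hinton or Tryptone Soya broth, diluted 1000-fold and inoculated at 10^5 CFU/mL. Compounds from DMSO stock, final DMSO ≤0.05%. Incubated 24 h at 37 °C; growth read as absorbance at 630 nm. MIC is the lowest concentration giving complete growth inhibition. Three independent experiments.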

Bacillus subtilis = assay: Antibacterial activity against Bacillus subtilis CMCC 63501 measured after 24 hrs by ELISA; format: functional; settings: CMCC 63501, 24 h
In short: (§3)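 Broth microdilution MIC. Mid-log bacteria in MHB or TSB diluted 1000-fold, inoculated at 10^5 CFU/mL. Compounds added from DMSO stocks; final DMSO at most 0.05%. Incubation 24 h at 37 °C. Growth read as absorbance at 630 nm. MIC taken as the lowest concentration giving complete growth inhibition. Three independent experiments.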

[4] = Selectivity index, ratio of IC50 for HEK293T cells to MIC for multidrug-resistant Escherichia coli ATCC BAA-196; format: toxicity; settings: human, read-out: Selectivity Index
[5] = Selectivity index, ratio of IC50 for HEK293T cells to MIC for methicillin-resistant Staphylococcus aureus ATCC 33591; format: toxicity; settings: human, read-out: Selectivity Index
Staphylococcus aureus [6] = assay: Antibacterial activity against methicillin-resistant Staphylococcus aureus ATCC 33591 measured after 24 hrs by ELISA; format: functional; settings: ATCC 33591, 24 h; in short: as §2
[7] = Cytotoxicity against human A590 cells measured after 48 hrs by CCK8 assay; format: functional, cell-based; in short: as §1
[8] = Selectivity index, ratio of IC50 for HEK293T cells to MIC for methicillin-resistant Staphylococcus aureus ATCC 43300; format: toxicity; settings: human, read-out: Selectivity Index
[9] = Selectivity index, ratio of IC50 for HEK293T cells to MIC for Streptococcus pneumoniae CMCC 31968; format: toxicity; settings: human, read-out: Selectivity Index
Escherichia coli [10] = assay: Antibacterial activity against Escherichia coli CMCC 44568 measured after 24 hrs by ELISA; format: functional; settings: CMCC 44568, 24 h; in short: as §3
[11] = Selectivity index, ratio of IC50 for HEK293T cells to MIC for Streptococcus pyogenes CMCC 32067; format: toxicity; settings: human, read-out: Selectivity Index
[12] = Selectivity index, ratio of IC50 for HEK293T cells to MIC for Escherichia coli CMCC 44568; format: toxicity; settings: human, read-out: Selectivity Index
[13] = Selectivity index, ratio of IC50 for HEK293T cells to MIC for Staphylococcus aureus CMCC(B) 26003; format: toxicity; settings: human, read-out: Selectivity Index
[14] = Selectivity index, ratio of IC50 for HEK293T cells to MIC for Escherichia coli CMCC 25922; format: toxicity; settings: human, read-out: Selectivity Index
Escherichia coli [15] = assay: Antibacterial activity against Escherichia coli CMCC 25922 measured after 24 hrs by ELISA; format: functional; settings: CMCC 25922, 24 h; in short: as §3
[16] = Selectivity index, ratio of IC50 for HEK293T cells to MIC for Pseudomonas aeruginosa CMCC 10104; format: toxicity; settings: human, read-out: Selectivity Index
Pseudomonas aeruginosa [17] = assay: Antibacterial activity against multidrug-resistant Pseudomonas aeruginosa ATCC BAA-2111 measured after 24 hrs by ELISA; format: functional; settings: ATCC BAA-2111, 24 h; in short: as §2
Staphylococcus aureus [18] = assay: Antibacterial activity against Staphylococcus aureus CMCC(B) 26003 measured after 24 hrs by ELISA; format: functional; settings: CMCC(B) 26003, 24 h; in short: as §3
Staphylococcus aureus [19] = assay: Antibacterial activity against methicillin-resistant Staphylococcus aureus ATCC 43300 measured after 24 hrs by ELISA; format: functional; settings: ATCC 43300, 24 h; in short: as §2
Pseudomonas aeruginosa [20] = assay: Antibacterial activity against Pseudomonas aeruginosa CMCC 10104 measured after 24 hrs by ELISA; format: functional; settings: CMCC 10104, 24 h; in short: as §3
HEK-293T = assay: Cytotoxicity against HEK293T cells measured after 48 hrs by CCK8 assay; format: cell-based; settings: Homo sapiens; in short: as §1
[21] = Selectivity index, ratio of IC50 for HEK293T cells to MIC for Pseudomonas aeruginosa CMCC 27853; format: toxicity; settings: human, read-out: Selectivity Index
Streptococcus pneumoniae = assay: Antibacterial activity against Streptococcus pneumoniae CMCC 31968 measured after 24 hrs by ELISA; format: functional; settings: CMCC 31968, 24 h
Streptococcus pyogenes = assay: Antibacterial activity against Streptococcus pyogenes CMCC 32067 measured after 24 hrs by ELISA; format: functional; settings: CMCC 32067, 24 h; in short: as §3
[22] = Selectivity index, ratio of IC50 for HEK293T cells to MIC for Staphylococcus aureus CMCC 25923; format: toxicity; settings: human, read-out: Selectivity Index
Enterococcus faecalis = assay: Antibacterial activity against Enterococcus faecalis CMCC 29212 measured after 24 hrs by ELISA; format: functional; settings: CMCC 29212, 24 h; in short: as §3
[23] = Selectivity index, ratio of IC50 for HEK293T cells to MIC for Bacillus subtilis CMCC 63501; format: toxicity; settings: human, read-out: Selectivity Index
Pseudomonas aeruginosa [24] = assay: Antibacterial activity against Pseudomonas aeruginosa CMCC 27853 measured after 24 hrs by ELISA; format: functional; settings: CMCC 27853, 24 h; in short: as §3
Staphylococcus aureus [25] = assay: Antibacterial activity against Staphylococcus aureus CMCC 25923 measured after 24 hrs by ELISA; format: functional; settings: CMCC 25923, 24 h; in short: as §3

## N=C(N)N/N=C\c1cn(S(=O)(=O)c2ccccc2)c2ccc(Br)cc12
SGC-7901
  IC50: 3.06 µM
[1]
  selectivity ratio: 3.75
[2]
  selectivity ratio: < 0.94
Escherichia coli [3]
  MIC: 2.39 µM (≈ 1 µg/mL)
Bacillus subtilis
  MIC: 4.77 µM (≈ 2 µg/mL)
[4]
  selectivity ratio: 30
[5]
  selectivity ratio: 30
Staphylococcus aureus [6]
  MIC: 2.39 µM (≈ 1 µg/mL)
[7]
  IC50: 14.7 µM
[8]
  selectivity ratio: 30
[9]
  selectivity ratio: < 0.23
Escherichia coli [10]
  MIC: 1.19 µM (≈ 0.5 µg/mL)
[11]
  selectivity ratio: 0.23
[12]
  selectivity ratio: 60.2
[13]
  selectivity ratio: 0.47
[14]
  selectivity ratio: 7.5
Escherichia coli [15]
  MIC: 9.55 µM (≈ 4.01 µg/mL)
[16]
  selectivity ratio: 7.5
Pseudomonas aeruginosa [17]
  MIC: > 76.4 µM
Staphylococcus aureus [18]
  MIC: 153 µM (≈ 64.2 µg/mL)
Staphylococcus aureus [19]
  MIC: 2.39 µM (≈ 1 µg/mL)
Pseudomonas aeruginosa [20]
  MIC: 9.55 µM (≈ 4.01 µg/mL)
HEK-293T
  IC50: 71.6 µM
[21]
  selectivity ratio: < 0.23
Streptococcus pneumoniae
  MIC: > 305 µM
Streptococcus pyogenes
  MIC: 305 µM (≈ 128 µg/mL)
[22]
  selectivity ratio: 30.2
Enterococcus faecalis
  MIC: 19.1 µM (≈ 8.02 µg/mL)
[23]
  selectivity ratio: 15
Pseudomonas aeruginosa [24]
  MIC: > 305 µM
Staphylococcus aureus [25]
  MIC: 2.37 µM (≈ 0.996 µg/mL)

## Cc1ccc(S(=O)(=O)n2cc(/C=N\NC(=N)N)c3ccccc32)cc1
SGC-7901
  IC50: 2.12 µM
[1]
  selectivity ratio: 1.92
[2]
  selectivity ratio: 7.67
Escherichia coli [3]
  MIC: 11.3 µM (≈ 4.01 µg/mL)
Bacillus subtilis
  MIC: 5.64 µM (≈ 2 µg/mL)
[4]
  selectivity ratio: 7.67
[5]
  selectivity ratio: 15.4
Staphylococcus aureus [6]
  MIC: 5.63 µM (≈ 2 µg/mL)
[7]
  IC50: 12.2 µM
[8]
  selectivity ratio: 30.7
[9]
  selectivity ratio: 30.7
Escherichia coli [10]
  MIC: 11.3 µM (≈ 4.01 µg/mL)
[11]
  selectivity ratio: < 0.24
[12]
  selectivity ratio: 7.68
[13]
  selectivity ratio: 7.68
[14]
  selectivity ratio: 7.68
Escherichia coli [15]
  MIC: 11.3 µM (≈ 4.01 µg/mL)
[16]
  selectivity ratio: 7.68
Pseudomonas aeruginosa [17]
  MIC: 11.3 µM (≈ 4.01 µg/mL)
Staphylococcus aureus [18]
  MIC: 11.3 µM (≈ 4.01 µg/mL)
Staphylococcus aureus [19]
  MIC: 2.82 µM (≈ 1 µg/mL)
Pseudomonas aeruginosa [20]
  MIC: 11.3 µM (≈ 4.01 µg/mL)
HEK-293T
  IC50: 86.7 µM
[21]
  selectivity ratio: 1.92
Streptococcus pneumoniae
  MIC: 2.82 µM (≈ 1 µg/mL)
Streptococcus pyogenes
  MIC: > 361 µM
[22]
  selectivity ratio: 7.68
Enterococcus faecalis
  MIC: 45.1 µM (≈ 16 µg/mL)
[23]
  selectivity ratio: 15.4
Pseudomonas aeruginosa [24]
  MIC: 45.1 µM (≈ 16 µg/mL)
Staphylococcus aureus [25]
  MIC: 11.3 µM (≈ 4.01 µg/mL)

## C/C(=N/NC(=N)N)c1cn(S(=O)(=O)c2ccc(C)cc2)c2ccccc12
SGC-7901
  IC50: 2.38 µM
[1]
  selectivity ratio: 1.22
[2]
  selectivity ratio: < 0.61
Escherichia coli [3]
  MIC: 10.8 µM (≈ 4 µg/mL)
Bacillus subtilis
  MIC: 10.8 µM (≈ 4 µg/mL)
[4]
  selectivity ratio: 4.89
[5]
  selectivity ratio: 9.78
Staphylococcus aureus [6]
  MIC: 5.42 µM (≈ 2 µg/mL)
[7]
  IC50: 2.68 µM
[8]
  selectivity ratio: 9.78
[9]
  selectivity ratio: 19.6
Escherichia coli [10]
  MIC: 10.8 µM (≈ 4 µg/mL)
[11]
  selectivity ratio: 2.44
[12]
  selectivity ratio: 4.89
[13]
  selectivity ratio: 4.89
[14]
  selectivity ratio: 2.44
Escherichia coli [15]
  MIC: 21.7 µM (≈ 8.01 µg/mL)
[16]
  selectivity ratio: 4.89
Pseudomonas aeruginosa [17]
  MIC: > 86.7 µM
Staphylococcus aureus [18]
  MIC: 10.8 µM (≈ 4 µg/mL)
Staphylococcus aureus [19]
  MIC: 5.42 µM (≈ 2 µg/mL)
Pseudomonas aeruginosa [20]
  MIC: 10.8 µM (≈ 4 µg/mL)
HEK-293T
  IC50: 53 µM
[21]
  selectivity ratio: 0.15
Streptococcus pneumoniae
  MIC: 2.71 µM (≈ 1 µg/mL)
Streptococcus pyogenes
  MIC: 21.7 µM (≈ 8.01 µg/mL)
[22]
  selectivity ratio: 9.78
Enterococcus faecalis
  MIC: 43.4 µM (≈ 16 µg/mL)
[23]
  selectivity ratio: 4.89
Pseudomonas aeruginosa [24]
  MIC: 347 µM (≈ 128 µg/mL)
Staphylococcus aureus [25]
  MIC: 5.42 µM (≈ 2 µg/mL)
